From ChEMBL document CHEMBL4251587, “Synthesis and antimicrobial activity of amino acid and peptide derivatives of mycophenolic acid” (2018)
Converted amounts (≈) assume the structure as drawn. The source made the active and inactive calls. No cut-off for these calls is given here. Non-standard residues stand in square brackets, D forms with d. Residues, ends and D or L forms follow the SMILES beside them. *: point of attachment. Mycophenolyl = COc1c(C)c2c(c(O)c1C/C=C(\C)CCC(=O)*)C(=O)OC2; Arg(NO2) = N=C(NCCC[CH](N)C(=O)O)N[N+](=O)[O-]; βAla = NCCC(=O)O

Key:
Format in all cases: functional
Staphylococcus aureus [1] = assay: Antibacterial activity against methicillin-resistant Staphylococcus aureus ATCC 43300 after 18 to 20 hrs by spectrophotometry based microdilution method
Summary of the method: (§1)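 Broth microdilution in MHB II following EUCAST. Log-phase cultures diluted 1:1000, then 50-fold in saline to McFarland 0.5, giving 10^4 cells/ml per well. Compounds (stock in 6% DMSO) twofold serially diluted. Incubation 35 ± 1 °C, 18–20 h. OD600 plus visual read; MIC50/MIC90 = 50%/90% growth arrest. Resazurin (0.015%, 37 °C, 2 h, dark) confirmation. 3 replicates, 3 independent experiments.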

Staphylococcus aureus [2] = assay: Antibacterial activity against methicillin-sensitive Staphylococcus aureus ATCC 25923 after 18 to 20 hrs by spectrophotometry based microdilution method; summary of the method: as §1
Klebsiella pneumoniae [3] = assay: Antibacterial activity against ESBL positive Klebsiella pneumoniae ATCC 700603 after 18 to 20 hrs by spectrophotometry based microdilution method
Summary of the method: (§2)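 Broth microdilution in Mueller Hinton Broth II following EUCAST. Log-phase cultures were diluted to McFarland 0.5, and 104 cells/ml went into 2-fold serial dilutions of compound (stock in 6% DMSO). Incubation was 35 ± 1 °C for 18–20 h, read at OD600 and visually. MIC50 and MIC90 were taken as the concentrations giving 50% and 90% growth arrest. Resazurin (0.015%, 2 h, 37 °C, dark) confirmed the result. 3 replicates in 3 independent experiments.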

Pseudomonas aeruginosa [4] = assay: Antibacterial activity against Pseudomonas aeruginosa ATCC 27853 after 18 to 20 hrs by spectrophotometry based microdilution method; summary of the method: as §2
Escherichia coli [5] = assay: Antibacterial activity against Escherichia coli ATCC 8739 at 750 uM after 18 to 20 hrs by spectrophotometry based microdilution method relative to untreated control; settings: ATCC 8739, ATCC 8739, read-out: GI
Summary of the method: (§3)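 Growth inhibition at a single compound concentration in the EUCAST broth microdilution setup: Mueller Hinton Broth II, 104 cells/ml from log-phase culture, compound stock in 6% DMSO. After 35 ± 1 °C for 18–20 h, OD600 was compared with the untreated growth control. ">" marks 10–50% inhibition and ">>" marks under 10% inhibition. 3 replicates, 3 independent experiments.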

Pseudomonas aeruginosa [6] = assay: Antibacterial activity against Pseudomonas aeruginosa ATCC 27853 assessed as inhibition of bacterial growth at 1500 uM after 18 to 20 hrs by spectrophotometry based microdilution method relative to untreated control; settings: read-out: GI; summary of the method: as §3
Klebsiella pneumoniae [7] = assay: Antibacterial activity against ESBL positive Klebsiella pneumoniae ATCC 700603 assessed as inhibition of bacterial growth at 375 uM after 18 to 20 hrs by spectrophotometry based microdilution method relative to untreated control; settings: read-out: GI; summary of the method: as §3
Escherichia coli [8] = assay: Antibacterial activity against Escherichia coli ATCC 8739 assessed as inhibition of bacterial growth at 1500 uM after 18 to 20 hrs by spectrophotometry based microdilution method relative to untreated control; settings: ATCC 8739, ATCC 8739, read-out: GI; summary of the method: as §3
Acinetobacter baumannii = assay: Antibacterial activity against Acinetobacter baumannii ATCC 17978 after 18 to 20 hrs by spectrophotometry based microdilution method
Escherichia coli [9] = assay: Antibacterial activity against Escherichia coli ATCC 8739 after 18 to 20 hrs by spectrophotometry based microdilution method; summary of the method: as §2
Staphylococcus aureus [10] = assay: Antibacterial activity against methicillin-sensitive Staphylococcus aureus ATCC 25923 assessed as inhibition of bacterial growth at 187.5 uM after 18 to 20 hrs by spectrophotometry based microdilution method relative to untreated control; settings: read-out: GI; summary of the method: as §3
Escherichia coli [11] = assay: Antibacterial activity against Escherichia coli ATCC 8739 at 375 uM after 18 to 20 hrs by spectrophotometry based microdilution method relative to untreated control; settings: ATCC 8739, ATCC 8739, read-out: GI; summary of the method: as §3

| SMILES | MIC50 (Staphylococcus aureus [1]) | MIC50 (Staphylococcus aureus [2]) | MIC50 (Klebsiella pneumoniae [3]) | MIC50 (Pseudomonas aeruginosa [4]) | inhibition of growth at 1500 µM (Pseudomonas aeruginosa [6]) | MIC50 (Acinetobacter baumannii) | MIC50 (Escherichia coli [9]) | also measured |
| --- | --- | --- | --- | --- | --- | --- | --- | --- |
| COc1c(C)c2c(c(O)c1C/C=C(\C)CCC(=O)N[C@@H](CCCNC(=N)N[N+](=O)[O-])C(=O)O)C(=O)OC2 | inactive | inactive | inactive | inactive | – | – | – | inhibition of growth at 750 µM (Escherichia coli [5]): 10 to 50% |
| COc1c(C)c2c(c(O)c1C/C=C(\C)CCC(=O)N[C@H](C(=O)O)[C@@H](C)O)C(=O)OC2 | inactive | inactive | – | – | 10 to 50% | – | – | inhibition of growth at 375 µM (Klebsiella pneumoniae [7]): 10 to 50%; inhibition of growth at 750 µM (Escherichia coli [5]): 10 to 50% |
| COc1c(C)c2c(c(O)c1C/C=C(\C)CCC(=O)N[C@H](CCCNC(=N)N[N+](=O)[O-])C(=O)O)C(=O)OC2 | inactive | inactive | inactive | – | 10 to 50% | – | – | inhibition of growth at 1500 µM (Escherichia coli [8]): 10 to 50% |
| COC(=O)C(NC(=O)CC/C(C)=C/Cc1c(O)c2c(c(C)c1OC)COC2=O)C(=O)OC | 256 µg/mL (≈ 570 µM) | 256 µg/mL (≈ 570 µM) | 128 µg/mL (≈ 285 µM) | inactive | – | 256 µg/mL (≈ 570 µM) | 256 µg/mL (≈ 570 µM) | – |
| COC(=O)[C@@H](CCCNC(=N)N[N+](=O)[O-])NC(=O)CC/C(C)=C/Cc1c(O)c2c(c(C)c1OC)COC2=O | inactive | inactive | inactive | – | – | – | – | – |
| NC[C@H]1O[C@H](O[C@H]2[C@H](O)[C@@H](O[C@H]3O[C@H](CO)[C@@H](O)[C@H](N)[C@H]3O)[C@H](N)C[C@@H]2N)[C@H](O)[C@@H](O)[C@@H]1O [KANAMYCIN] | – | – | inactive | 1500 µg/mL (≈ 3100 µM) | – | inactive | – | MIC90 (Staphylococcus aureus [1]): 125 µg/mL (≈ 258 µM); MIC90 (Staphylococcus aureus [2]): 7.8 µg/mL (≈ 16.1 µM); MIC90 (Escherichia coli [9]): 15.6 µg/mL (≈ 32.2 µM) |
| COC(=O)[C@H](CCCNC(=N)N[N+](=O)[O-])NC(=O)CC/C(C)=C/Cc1c(O)c2c(c(C)c1OC)COC2=O | 64 µg/mL (≈ 120 µM) | 32 µg/mL (≈ 59.8 µM) | 64 µg/mL (≈ 120 µM) | inactive | – | 128 µg/mL (≈ 239 µM) | 256 µg/mL (≈ 478 µM) | – |
| COC(=O)C(NC(=O)C(CCCCNC(=O)CN)NC(=O)C1CCCN1C(=O)C(CCCNC(=N)N[N+](=O)[O-])NC(=O)CC/C(C)=C/Cc1c(O)c2c(c(C)c1OC)COC2=O)C(C)O (stereo unspecified) (Mycophenolyl-[Arg(NO2)]PK(Gly)T-OMe; configuration not given here) | 64 µg/mL (≈ 69.6 µM) | 64 µg/mL (≈ 69.6 µM) | 16 µg/mL (≈ 17.4 µM) | inactive | – | 128 µg/mL (≈ 139 µM) | 256 µg/mL (≈ 279 µM) | – |
| COC(=O)C(NC(=O)C(CCCCNC(=O)CCN)NC(=O)C1CCCN1C(=O)C(CCCNC(=N)N[N+](=O)[O-])NC(=O)CC/C(C)=C/Cc1c(O)c2c(c(C)c1OC)COC2=O)C(C)O (stereo unspecified) (Mycophenolyl-[Arg(NO2)]PK(βAla)T-OMe; configuration not given here) | 32 µg/mL (≈ 34.3 µM) | 32 µg/mL (≈ 34.3 µM) | 32 µg/mL (≈ 34.3 µM) | inactive | – | 128 µg/mL (≈ 137 µM) | 256 µg/mL (≈ 274 µM) | – |
| COc1c(C)c2c(c(O)c1C/C=C(\C)CCC(=O)O)C(=O)OC2 [MYCOPHENOLIC ACID] | 750 µg/mL (≈ 2340 µM) | – | 128 µg/mL (≈ 400 µM) | – | 10 to 50% | 128 µg/mL (≈ 400 µM) | – | MIC90 (Escherichia coli [9]): 750 µg/mL (≈ 2340 µM); inhibition of growth at 187.5 µM (Staphylococcus aureus [10]): 10 to 50% |
| CCC(C)[C@H](NC(=O)CC/C(C)=C/Cc1c(O)c2c(c(C)c1OC)COC2=O)C(=O)OC (stereo partly specified) | 256 µg/mL (≈ 572 µM) | 16 µg/mL (≈ 35.8 µM) | 256 µg/mL (≈ 572 µM) | inactive | – | 256 µg/mL (≈ 572 µM) | 256 µg/mL (≈ 572 µM) | – |
| COC(=O)C[C@H](NC(=O)CC/C(C)=C/Cc1c(O)c2c(c(C)c1OC)COC2=O)C(=O)OC | 32 µg/mL (≈ 69 µM) | 32 µg/mL (≈ 69 µM) | 256 µg/mL (≈ 552 µM) | inactive | – | 256 µg/mL (≈ 552 µM) | 256 µg/mL (≈ 552 µM) | – |
| COC(=O)[C@@H](NC(=O)CC/C(C)=C/Cc1c(O)c2c(c(C)c1OC)COC2=O)C(C)O (stereo partly specified) | 32 µg/mL (≈ 73.5 µM) | 8 µg/mL (≈ 18.4 µM) | 256 µg/mL (≈ 588 µM) | inactive | – | 256 µg/mL (≈ 588 µM) | 256 µg/mL (≈ 588 µM) | – |
| CC[C@H](C)[C@H](NC(=O)CC/C(C)=C/Cc1c(O)c2c(c(C)c1OC)COC2=O)C(=O)O | – | inactive | – | – | – | inactive | – | inhibition of growth at 375 µM (Escherichia coli [11]): 10 to 50% |
| COc1c(C)c2c(c(O)c1C/C=C(\C)CCC(=O)N[C@@H](CC(=O)O)C(=O)O)C(=O)OC2 | inactive | inactive | inactive | – | 10 to 50% | – | – | inhibition of growth at 750 µM (Escherichia coli [5]): 10 to 50% |
| CC1(C)S[C@@H]2[C@H](NC(=O)[C@H](N)c3ccccc3)C(=O)N2[C@H]1C(=O)O [AMPICILLIN] | – | – | – | – | – | – | – | MIC90 (Staphylococcus aureus [1]): 128 µg/mL (≈ 366 µM); MIC90 (Staphylococcus aureus [2]): 0.125 µg/mL (≈ 0.358 µM); MIC90 (Acinetobacter baumannii): 2 µg/mL (≈ 5.72 µM); MIC90 (Escherichia coli [9]): 8 µg/mL (≈ 22.9 µM); MIC90 (Klebsiella pneumoniae [3]): 128 µg/mL (≈ 366 µM); MIC90 (Pseudomonas aeruginosa [4]): 256 µg/mL (≈ 733 µM) |
| COc1c(C)c2c(c(O)c1C/C=C(\C)CCC(=O)N[C@@H](C(=O)O)[C@@H](C)O)C(=O)OC2 | inactive | inactive | inactive | – | 10 to 50% | – | – | inhibition of growth at 1500 µM (Escherichia coli [8]): 10 to 50% |
| COC(=O)[C@H](NC(=O)CC/C(C)=C/Cc1c(O)c2c(c(C)c1OC)COC2=O)C(C)O (stereo partly specified) | inactive | inactive | inactive | – | 10 to 50% | – | – | inhibition of growth at 1500 µM (Escherichia coli [8]): 10 to 50% |
